Measured values: paper PMC2805153 (Molecular cancer therapeutics, 2009)
pIC50: −log10 of the molar value. Entries after “also recorded” stand apart in the source; their conditions may differ.

Experiments:
human breast tumor cells = test: Growth assay, breast tumor cells in general; assay type: cell-based; conditions: SK-BR-3 and MDA-MB-231 breast tumor cells, 72 hours of treatment
In short: (§1)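 SK-BR-3 and MDA-MB-231 cells were grown in RPMI 1640 with 1.5% FBS at 37°C and 5% CO2, seeded at 5,000/well, and rested 18–24 h. Test compound or vehicle was added for 72 h (DMSO ≤0.2%). CellTiter-Glo ATP luminescence gave viable cells.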

PDE5A = PDE5A (Homo sapiens, UniProt O76074); test: Recombinant PDE isozyme IMAP FP assay; assay type: biochemical
In short: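 Commercial recombinant PDE isozyme at 0.25 mg/mL, preincubated with test compound 30 min at 30°C. Substrate mix of 25 nM each fluorescein-cAMP and TAMRA-cGMP then added for 90 min at 30°C, with cAMP and cGMP hydrolysis read together. Binding reagent stops reaction; IMAP fluorescence polarization read. DMSO ≤2%. IC50 from 10 concentrations, ≥2 replicates each, versus vehicle, four-parameter logistic fit; experiments repeated at least twice.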

HMEC [1] = test: Caspase3/7 Glo apoptosis assay; assay type: cell-based, human; conditions: 5 hours, staurosporine 1μM positive control
In short: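 HMEC grown in MEGM complete medium were seeded at 10,000 cells/well and left 18–24 h. They were then exposed to test compound or vehicle (DMSO ≤0.2%), with 1μM staurosporine as positive control. Apoptosis was read as Caspase3/7 Glo luminescence from cleavage of a caspase 3/7 substrate.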

[2] = tested on: MDA-MB-231 breast tumor cells; test: Growth assay; assay type: cell-based, human
In short: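 MDA-MB-231 cells went into RPMI 1640 with 1.5% FBS at 5,000/well and rested 18–24 h. Optional 1 h pretreatment with NOR-3 came next, then test compound or vehicle for 72 h (DMSO ≤0.2%). Viable cells were read as ATP luminescence (CellTiter-Glo).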

[3] = tested on: SK-BR-3 breast tumor cells; test: Growth assay; assay type: cell-based; conditions: Homo sapiens, SK-BR-3, 72 h, read-out: growth inhibition IC50
In short: as §1

[4] = tested on: ZR75-1 breast tumor cells; test: Growth assay; assay type: cell-based; conditions: Homo sapiens, ZR-75-1, 72 h, read-out: growth inhibition IC50
In short: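 Cells seeded at 5,000/well were rested 18–24 h, then treated with test compound or vehicle for 72 h (DMSO ≤0.2%). Growth was scored as viable-cell ATP luminescence (CellTiter-Glo) against vehicle.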

[5] = tested on: normal human mammary epithelial cells (HMEC); test: Growth assay; assay type: cell-based; conditions: 72 h, read-out: growth inhibition IC50
In short: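 Primary normal mammary epithelial cells were grown in MEGM complete medium and seeded at 5,000/well. After 18–24 h they received test compound or vehicle for 72 h (DMSO ≤0.2%). ATP-based luminescence (CellTiter-Glo) measured viable cells.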

[6] = tested on: MDA-MB-231, SKBR3, and ZR75-1 cells; test: Caspase3/7 Glo apoptosis assay; assay type: cell-based, human; conditions: 100 μM, 5 hours
In short: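 MDA-MB-231 and SK-BR-3 cells were kept in RPMI 1640 with 10% FBS, with serum cut to 1.5% FBS for the assay, at 37°C and 5% CO2. Cells were seeded at 10,000/well, rested 18–24 h, then given test compound or vehicle (DMSO ≤0.2%). Caspase 3/7 activation was read as luminescence from Caspase3/7 Glo substrate cleavage.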

[7] = tested on: PDE activity in SK-BR-3 and MDA-MB-231 cell lysates; test: IMAP FP PDE assay in tumor cell lysates; assay type: biochemical, human; conditions: for inhibition of cGMP hydrolysis: tumor cell lysates, TAMRA-cGMP substrate
[8] = tested on: PDE activity in HMEC lysates; test: IMAP FP PDE assay in HMEC lysates; assay type: biochemical, human
In short: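 HMEC were lysed in ice-cold buffer (20mM Tris-acetate, 5mM Mg acetate, 1mM EGTA, 0.8% Triton X-100, 50mM NaF, protease inhibitors, pH 7.4) and cleared at 10,000g, 10 min, 4°C. Lysate at 0.25 mg/mL was preincubated with test compound 30 min at 30°C. Substrate was 25 nM each Fl-cAMP and TAMRA-cGMP, run 90 min at 30°C. Reactions were stopped with IMAP binding reagent and read by FP (DMSO ≤2%). IC50 came from 10 concentrations, ≥2 replicates.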

MDA-MB-231 cells = test: Intracellular cGMP assay; assay type: cell-based, human
In short: (§2)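 Cells were seeded at 1×10^6 per 10 cm dish: HMEC in MEGM, MDA-MB-231 in RPMI 1640 with 1.5% FBS. After 48 h they were exposed to test compound or vehicle for 30 min, then lysed. Intracellular cGMP was measured by direct competitive EIA, optical density at 630 nm.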

HMEC [9] = test: Intracellular cGMP assay; assay type: cell-based, human; conditions: 30 minutes of treatment
In short: as §2

[10] = tested on: PKG (VASP phosphorylation) in MDA-MB-231 cells; test: VASP Ser239 phosphorylation western blot; assay type: cell-based, human
In short: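 MDA-MB-231 cells were treated with test compound across doses and times, then lysed in Tris-acetate/Triton X-100/NaF buffer at pH 7.4. Lysate (30 μg protein) was separated by 12% SDS-PAGE and transferred to nitrocellulose, blocked in 5% BSA in TBS-0.05% Tween-20. Blots were probed for phospho-VASP Ser239 and total VASP with HRP secondaries and detected by chemiluminescence on film.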

breast tumor cells [11] = test: TUNEL labeling; assay type: cell-based, human; conditions: data not shown
breast tumor cells [12] = test: Cell cycle distribution; assay type: cell-based, human; conditions: conditions of the growth assays, data not shown
PDE4A = PDE4A (Homo sapiens, UniProt P27815); test: Recombinant PDE isozyme IMAP FP assay; assay type: biochemical; conditions: cAMP substrate; SS tested up to 200 μM
PDE6C = PDE6C (Homo sapiens, UniProt P51160); test: Recombinant PDE isozyme IMAP FP assay; assay type: biochemical; conditions: cGMP substrate; SS tested up to 200 μM
PDE7A = PDE7A (Homo sapiens, UniProt Q13946); test: Recombinant PDE isozyme IMAP FP assay; assay type: biochemical; conditions: cAMP substrate; SS tested up to 200 μM
PDE8A = PDE8A (Homo sapiens, UniProt O60658); test: Recombinant PDE isozyme IMAP FP assay; assay type: biochemical; conditions: cAMP substrate; SS tested up to 200 μM
PDE9A = PDE9A (Homo sapiens, UniProt O76083); test: Recombinant PDE isozyme IMAP FP assay; assay type: biochemical; conditions: cGMP substrate; SS tested up to 200 μM
PDE10A = PDE10A (Homo sapiens, UniProt Q9Y233); test: Recombinant PDE isozyme IMAP FP assay; assay type: biochemical; conditions: SS tested up to 200 μM
PDE11A = PDE11A (Homo sapiens, UniProt Q9HCR9); test: Recombinant PDE isozyme IMAP FP assay; assay type: biochemical; conditions: SS tested up to 200 μM
COX-1 = conditions: read-out: IC50 to inhibit COX-1; cited from earlier work
[13] = MDA-MB-231, 30 minutes of treatment
[14] = breast tumor cells, line not given

Sequence of PDE10A (Q9Y233 290-1055 limits assumed): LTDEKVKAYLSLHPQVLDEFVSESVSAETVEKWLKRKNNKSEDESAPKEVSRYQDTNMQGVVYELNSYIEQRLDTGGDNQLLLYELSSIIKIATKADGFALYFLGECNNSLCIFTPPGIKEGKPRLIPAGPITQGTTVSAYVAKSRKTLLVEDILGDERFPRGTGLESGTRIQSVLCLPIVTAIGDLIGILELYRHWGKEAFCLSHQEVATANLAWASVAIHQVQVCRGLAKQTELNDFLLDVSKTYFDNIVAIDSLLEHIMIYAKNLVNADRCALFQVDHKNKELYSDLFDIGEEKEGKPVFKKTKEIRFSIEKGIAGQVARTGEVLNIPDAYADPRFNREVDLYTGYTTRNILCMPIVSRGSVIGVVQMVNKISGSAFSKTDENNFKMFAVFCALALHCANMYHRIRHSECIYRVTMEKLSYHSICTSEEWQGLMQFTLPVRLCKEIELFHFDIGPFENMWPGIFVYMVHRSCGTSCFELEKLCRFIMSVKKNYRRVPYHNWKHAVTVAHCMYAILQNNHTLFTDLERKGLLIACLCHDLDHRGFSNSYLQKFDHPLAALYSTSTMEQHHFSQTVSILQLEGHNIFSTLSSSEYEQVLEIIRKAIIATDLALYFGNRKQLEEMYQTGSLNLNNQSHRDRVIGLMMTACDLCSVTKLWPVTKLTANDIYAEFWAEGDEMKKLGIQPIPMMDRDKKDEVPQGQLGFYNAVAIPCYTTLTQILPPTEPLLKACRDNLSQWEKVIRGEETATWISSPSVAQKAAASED
Sequence of PDE11A (Q9HCR9 whole entry): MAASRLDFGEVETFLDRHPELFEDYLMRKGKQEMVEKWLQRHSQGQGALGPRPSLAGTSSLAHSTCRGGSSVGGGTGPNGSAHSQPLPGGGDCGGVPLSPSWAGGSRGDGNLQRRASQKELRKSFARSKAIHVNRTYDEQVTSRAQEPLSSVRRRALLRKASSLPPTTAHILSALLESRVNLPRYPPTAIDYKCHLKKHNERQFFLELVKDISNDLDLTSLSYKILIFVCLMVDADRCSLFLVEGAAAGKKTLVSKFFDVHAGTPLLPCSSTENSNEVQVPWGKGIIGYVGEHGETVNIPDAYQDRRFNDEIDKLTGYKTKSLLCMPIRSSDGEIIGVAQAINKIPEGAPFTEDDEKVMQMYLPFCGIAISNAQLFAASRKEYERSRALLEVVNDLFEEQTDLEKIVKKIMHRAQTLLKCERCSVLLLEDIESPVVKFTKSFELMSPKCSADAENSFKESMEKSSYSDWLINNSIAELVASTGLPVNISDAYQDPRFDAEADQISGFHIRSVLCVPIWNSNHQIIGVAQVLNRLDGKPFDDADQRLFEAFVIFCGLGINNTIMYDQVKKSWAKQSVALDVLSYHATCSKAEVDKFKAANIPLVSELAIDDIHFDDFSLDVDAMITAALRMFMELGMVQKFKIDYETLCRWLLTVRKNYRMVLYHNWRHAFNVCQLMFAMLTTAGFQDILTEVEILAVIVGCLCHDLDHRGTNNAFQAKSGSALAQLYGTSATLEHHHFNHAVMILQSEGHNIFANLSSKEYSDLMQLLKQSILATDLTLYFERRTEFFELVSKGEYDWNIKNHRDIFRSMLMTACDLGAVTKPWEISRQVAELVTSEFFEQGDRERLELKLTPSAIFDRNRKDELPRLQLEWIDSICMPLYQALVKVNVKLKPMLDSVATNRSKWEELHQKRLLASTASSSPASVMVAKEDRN
Sequence of PDE7A (Q13946 whole entry): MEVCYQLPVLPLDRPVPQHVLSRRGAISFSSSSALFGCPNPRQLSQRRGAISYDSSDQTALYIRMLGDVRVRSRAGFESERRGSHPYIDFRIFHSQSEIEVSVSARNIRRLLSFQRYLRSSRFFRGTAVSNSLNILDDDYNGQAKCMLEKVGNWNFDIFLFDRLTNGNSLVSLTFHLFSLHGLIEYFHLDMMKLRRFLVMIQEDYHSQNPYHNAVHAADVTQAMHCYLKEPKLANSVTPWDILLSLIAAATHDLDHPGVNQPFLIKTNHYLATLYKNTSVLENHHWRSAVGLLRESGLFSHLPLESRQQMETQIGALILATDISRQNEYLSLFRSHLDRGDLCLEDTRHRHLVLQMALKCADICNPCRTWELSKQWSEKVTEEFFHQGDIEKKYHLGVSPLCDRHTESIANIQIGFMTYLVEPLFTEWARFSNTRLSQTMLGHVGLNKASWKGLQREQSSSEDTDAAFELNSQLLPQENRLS
Sequence of PDE8A (O60658 whole entry): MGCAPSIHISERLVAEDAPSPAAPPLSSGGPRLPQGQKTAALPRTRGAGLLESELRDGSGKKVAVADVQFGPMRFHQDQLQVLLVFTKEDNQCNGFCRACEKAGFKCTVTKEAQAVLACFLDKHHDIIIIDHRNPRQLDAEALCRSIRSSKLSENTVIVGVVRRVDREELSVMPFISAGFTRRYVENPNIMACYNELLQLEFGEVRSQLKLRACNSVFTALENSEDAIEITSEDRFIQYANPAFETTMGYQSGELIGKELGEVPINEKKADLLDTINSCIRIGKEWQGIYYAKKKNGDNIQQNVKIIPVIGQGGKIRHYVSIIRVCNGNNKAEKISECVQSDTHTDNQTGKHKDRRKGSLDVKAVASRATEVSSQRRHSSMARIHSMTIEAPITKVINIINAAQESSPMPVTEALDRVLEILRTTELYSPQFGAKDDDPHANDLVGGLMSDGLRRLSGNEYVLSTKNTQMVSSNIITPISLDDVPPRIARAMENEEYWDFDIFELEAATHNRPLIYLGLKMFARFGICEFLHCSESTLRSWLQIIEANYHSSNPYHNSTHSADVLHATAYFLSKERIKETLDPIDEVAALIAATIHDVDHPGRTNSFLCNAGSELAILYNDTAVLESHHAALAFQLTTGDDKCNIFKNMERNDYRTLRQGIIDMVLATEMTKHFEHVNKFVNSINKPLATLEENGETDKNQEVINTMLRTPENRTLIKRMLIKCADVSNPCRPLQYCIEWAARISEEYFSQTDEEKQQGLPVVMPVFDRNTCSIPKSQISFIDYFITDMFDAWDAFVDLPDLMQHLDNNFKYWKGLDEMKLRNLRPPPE
Sequence of PDE4A (P27815 whole entry): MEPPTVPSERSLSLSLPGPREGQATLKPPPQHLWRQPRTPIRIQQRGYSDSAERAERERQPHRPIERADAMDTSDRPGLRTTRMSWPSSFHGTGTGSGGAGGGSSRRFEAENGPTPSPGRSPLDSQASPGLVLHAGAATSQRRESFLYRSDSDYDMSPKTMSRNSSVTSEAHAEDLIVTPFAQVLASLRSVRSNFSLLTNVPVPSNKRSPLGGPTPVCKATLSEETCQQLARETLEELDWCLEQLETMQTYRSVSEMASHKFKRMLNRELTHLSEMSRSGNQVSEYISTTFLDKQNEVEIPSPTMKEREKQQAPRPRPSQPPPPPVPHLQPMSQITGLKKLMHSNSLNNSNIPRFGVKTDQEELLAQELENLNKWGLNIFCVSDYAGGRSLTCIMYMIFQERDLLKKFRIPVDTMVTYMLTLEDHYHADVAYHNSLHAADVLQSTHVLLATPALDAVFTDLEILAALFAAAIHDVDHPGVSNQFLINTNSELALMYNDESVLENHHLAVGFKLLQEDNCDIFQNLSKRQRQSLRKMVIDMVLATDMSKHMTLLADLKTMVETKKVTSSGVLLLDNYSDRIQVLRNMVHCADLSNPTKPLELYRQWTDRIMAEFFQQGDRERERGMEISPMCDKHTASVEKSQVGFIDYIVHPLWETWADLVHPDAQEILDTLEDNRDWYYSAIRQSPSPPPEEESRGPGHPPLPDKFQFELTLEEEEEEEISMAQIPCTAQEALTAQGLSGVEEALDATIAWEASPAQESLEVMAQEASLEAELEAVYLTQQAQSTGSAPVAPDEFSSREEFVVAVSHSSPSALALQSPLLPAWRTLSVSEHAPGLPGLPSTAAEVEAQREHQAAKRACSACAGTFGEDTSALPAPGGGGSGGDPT
Sequence of PDE6C (P51160 whole entry): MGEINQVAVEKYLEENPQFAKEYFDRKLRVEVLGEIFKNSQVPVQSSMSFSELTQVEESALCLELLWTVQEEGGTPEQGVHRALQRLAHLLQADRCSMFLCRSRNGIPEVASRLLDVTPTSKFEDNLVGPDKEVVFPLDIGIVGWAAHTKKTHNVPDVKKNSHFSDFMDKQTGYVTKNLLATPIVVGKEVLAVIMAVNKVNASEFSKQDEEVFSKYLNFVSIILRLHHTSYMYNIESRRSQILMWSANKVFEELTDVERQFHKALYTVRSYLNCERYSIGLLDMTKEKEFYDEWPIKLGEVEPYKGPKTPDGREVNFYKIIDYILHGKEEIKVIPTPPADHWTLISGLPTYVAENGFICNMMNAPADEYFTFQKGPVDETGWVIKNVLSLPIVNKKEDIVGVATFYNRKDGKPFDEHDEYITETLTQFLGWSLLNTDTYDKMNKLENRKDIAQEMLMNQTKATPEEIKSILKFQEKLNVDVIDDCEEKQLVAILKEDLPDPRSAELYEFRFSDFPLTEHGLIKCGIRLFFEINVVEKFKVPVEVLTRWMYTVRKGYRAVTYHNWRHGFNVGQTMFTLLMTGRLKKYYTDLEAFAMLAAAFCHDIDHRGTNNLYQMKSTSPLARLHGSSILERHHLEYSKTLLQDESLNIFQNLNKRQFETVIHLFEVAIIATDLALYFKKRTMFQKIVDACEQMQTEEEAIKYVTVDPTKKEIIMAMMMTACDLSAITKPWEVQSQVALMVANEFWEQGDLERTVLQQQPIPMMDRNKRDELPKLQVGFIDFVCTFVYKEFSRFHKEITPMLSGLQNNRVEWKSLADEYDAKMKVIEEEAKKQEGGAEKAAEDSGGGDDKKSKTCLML

In the case of COCc1nc2c([nH]1)c(=O)n(C)c(=O)n2CC(C)C [8-methoxymethyl-IBMX], the “tumor cell growth inhibitory activity” value (human breast tumor cells) was “none were found to be active”.
With CC/C(=C\C(=N/O)C(N)=O)C(C)[N+](=O)[O-] (racemic) [NOR-3, (±)-(E)-Ethyl-2-((E)-hydroxyimino)-5-nitro-3-hexenamide] the “tumor cell growth inhibitory activity” value (human breast tumor cells) was “inhibited the growth”.
In the case of Cc1[nH]c(=O)c(C#N)cc1-c1ccncc1 [milrinone], the “tumor cell growth inhibitory activity” value (human breast tumor cells) was “none were found to be active”.
With Clc1cccc(Nc2nnc(-c3ccccc3)c3ccccc23)c1 [MY5445, 1-(3-chloroanilino)-4-phenylphthalazine] the “tumor cell growth inhibitory activity” value (human breast tumor cells) was “inhibited breast tumor cell growth” and the pIC50 (PDE5A) was 4.84.
With COc1ccc(C2CNC(=O)C2)cc1OC1CCCC1 (centres unmarked) [rolipram] the “tumor cell growth inhibitory activity” value (human breast tumor cells) was “none were found to be active”.
With C=C[C@@]1(C)CC(=O)[C@]2(O)[C@@]3(C)[C@@H](O)CCC(C)(C)[C@@H]3[C@H](O)[C@H](OC(C)=O)[C@@]2(C)O1 [forskolin] the “tumor cell growth inhibitory activity” value (human breast tumor cells) was “no significant growth inhibitory activity”.
With CN[C@@H]1C[C@H]2O[C@@](C)([C@@H]1OC)n1c3ccccc3c3c4c(c5c6ccccc6n2c5c31)C(=O)NC4 [staurosporine] the “activation of caspases 3 and 7” value (HMEC [1]) was “increased caspase activity”.
With O=C1C(Nc2ccccc2)=CC(=O)c2ncccc21 [LY83583] the “effect on sensitivity to growth inhibition by doxorubicin” value ([2]; MDA-MB-231, control experiment, data not shown) was “ineffective”.
In the case of CCCCCC[C@@H]([C@@H](C)O)n1cnc2c(N)ncnc21 (racemic) [EHNA], the “tumor cell growth inhibitory activity” value (human breast tumor cells) was “none were found to be active”.
In the case of CCCOc1ccccc1-c1nc2nn[nH]c2c(=O)[nH]1 [zaprinast], the “tumor cell growth inhibitory activity” value (human breast tumor cells) was “none were found to be active”.
For CC(C)Cn1c(=O)n(C)c(=O)c2[nH]cnc21 [IBMX, 3-Isobutyl-1-methylxanthine], the “tumor cell growth inhibitory activity” value (human breast tumor cells) was “none were found to be active”.
With CSc1ccc(/C=C2/C(C)=C(CC(=O)O)c3cc(F)ccc32)cc1 [SS, sulindac sulfide] the pIC50 [3] was 4.23, the pIC50 [4] was 4.12 and the “change of growth inhibition IC50 after pre-treatment with GC activator NOR-3” value ([2]; 1 hour pretreatment with NOR-3, 72 hours of SS treatment) was “significant reduction in the IC50 value”. For the same compound, the pIC50 ([2]; Homo sapiens, MDA-MB-231, 72 h, read-out: growth inhibition IC50) was 4.08, the pIC50 [5] was 3.79 and the “increase in the activity of caspases 3 and 7 compared to vehicle” value [6] was 2-8 fold. The “activation of caspases 3 and 7” value (HMEC [1]) was “resistant”, the “inhibition of cAMP hydrolysis” value ([7]; breast tumor cell lysates, Fl-cAMP substrate) was “did not significantly affect” and the “inhibition of cGMP hydrolysis” value [7] was “inhibited cGMP hydrolysis”. The “inhibition of cAMP hydrolysis” value [8] was “did not affect”, the “inhibition of cGMP hydrolysis” value [8] was “did not affect” and the “concentration at which cGMP levels peak” value (MDA-MB-231 cells; [13]) was […]. For the same compound, the “increase of intracellular cGMP levels” value (MDA-MB-231 cells; [13]) was 2-3 fold, the “increase of intracellular cGMP levels” value (HMEC [9]) was “failed to induce cGMP levels” and the “time at which VASP phosphorylation peaked” value ([10]; MDA-MB-231, 100 μM) was 1 h. The “concentration at which increases in VASP phosphorylation were apparent” value ([10]; MDA-MB-231, after 30 minutes of treatment) was […], the “VASP phosphorylation at serine 239 (p-VASP levels)” value ([10]; MDA-MB-231, dose- and time-dependent) was “increased the levels of phosphorylated VASP” and the TUNEL labeling (breast tumor cells [11]) was “increased TUNEL labeling”. For the same compound, the “effect on cell cycle distribution” value (breast tumor cells [12]) was “did not have a significant effect”, the “IC50, cAMP hydrolysis by PDE4A” value (PDE4A) was “Inactive” and the “IC50, cGMP hydrolysis by PDE6C” value (PDE6C) was “Inactive”. For the same compound, the “IC50, cAMP hydrolysis by PDE7A” value (PDE7A) was “Inactive”, the “IC50, cAMP hydrolysis by PDE8A” value (PDE8A) was “Inactive” and the “IC50, cGMP hydrolysis by PDE9A” value (PDE9A) was “Inactive”. For the same compound, the “IC50, cAMP hydrolysis by PDE10A” value (PDE10A; cAMP substrate) was “Inactive”, the “IC50, cGMP hydrolysis by PDE10A” value (PDE10A; cGMP substrate) was “Inactive” and the “IC50, cAMP hydrolysis by PDE11A” value (PDE11A; cAMP substrate) was “Inactive”. For the same compound, the “IC50, cGMP hydrolysis by PDE11A” value (PDE11A; cGMP substrate) was “Inactive” and the pIC50 (COX-1) was […].
For COc1cc2c(cc1OC)-c1c/c(=N\c3c(C)cc(C)cc3C)n(C)c(=O)n1CC2 [Trequinsin, trequinsin], the “tumor cell growth inhibitory activity” value (human breast tumor cells) was “inhibited breast tumor cell growth”.
In the case of CCCc1nn(C)c2c(=O)[nH]c(-c3cc(S(=O)(=O)N4CCN(C)CC4)ccc3OCC)nc12 [sildenafil], the “tumor cell growth inhibitory activity” value (human breast tumor cells) was “none were found to be active; also recorded: unable to inhibit breast tumor cell growth”, the “inhibition of cGMP hydrolysis” value [7] was “inhibit the majority of cGMP PDE activity” and the “increase of intracellular cGMP levels” value (MDA-MB-231 cells; [14]) was “unable to significantly increase intracellular cGMP levels”. For the same compound, the PKG activation [10, 14] was “unable to significantly increase intracellular cGMP levels or activate PKG”.
With OCCN(CCO)c1nc(N2CCCCC2)c2nc(N(CCO)CCO)nc(N3CCCCC3)c2n1 [dipyridamole] the “tumor cell growth inhibitory activity” value (human breast tumor cells) was “none were found to be active”.
